The values that follow come from ChEMBL document CHEMBL4665651, “Design, synthesis, and biological evaluation of some novel 4-aminoquinazolines as Pan-PI3K inhibitors” (Bioorg Med Chem, 2019).

SMILES strings stand for the structures.

For orientation: IC50 means the midpoint of a concentration-inhibition curve.

One assay deals with MCF7. Briefly: Antiproliferative activity against human MCF7 cells assessed as reduction in cell viability incubated for 72 hrs by SRB assay. The class given is functional, cell-based. The settings on record: MCF7, 72 h. The procedure, abridged:
(§1)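 Cell lines grown at 37 °C in 5% CO₂: A549 in RPMI1640, MCF-7 in DMEM, each with 10% FBS plus penicillin/streptomycin/amphotericin B. Cells exposed to a range of compound concentrations for 72 h, then TCA-fixed and SRB-stained. Growth inhibition = 100 − 100×(OD sample − OD day 0)/(OD negative control − OD day 0). IC50 from non-linear regression of percent growth against concentration.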

The next assay relates to HCT-116. As to the kind of experiment: Antiproliferative activity against human HCT-116 cells assessed as reduction in cell viability incubated for 72 hrs by SRB assay. The class given is functional, cell-based. The settings on record: HCT-116, 72 h. A general note: In SRB staining, fixed cells bind dye roughly in proportion to their protein.
For another assay, the system named is A549. Briefly: Antiproliferative activity against human A549 cells assessed as reduction in cell viability incubated for 72 hrs by SRB assay. The settings on record: A549, 72 h. The class given is functional, cell-based. In short, it runs like this: as §1
The target of assay [1] is Epidermal growth factor receptor (Homo sapiens, UniProt P00533). Briefly: Inhibition of EGFR (unknown origin) using FAM-labeled peptide as substrate incubated for 10 mins followed by substrate addition and measured after 1 hr by mobility shift assay. The procedure, abridged: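 Mobility shift assay in 50 mM HEPES pH 7.5, 10 mM MgCl₂, 2 mM DTT, 0.0015% Brij35. Compound in 10-point DMSO dilution, run in duplicate. Enzyme preincubated with compound 10 min at room temperature. FAM-labeled peptide and ATP then added and reaction run at 28 °C for 1 h. Stopped with EDTA buffer; conversion turned into percent inhibition and fitted to a Hill equation for IC50.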
Chain of Epidermal growth factor receptor (P00533 whole entry): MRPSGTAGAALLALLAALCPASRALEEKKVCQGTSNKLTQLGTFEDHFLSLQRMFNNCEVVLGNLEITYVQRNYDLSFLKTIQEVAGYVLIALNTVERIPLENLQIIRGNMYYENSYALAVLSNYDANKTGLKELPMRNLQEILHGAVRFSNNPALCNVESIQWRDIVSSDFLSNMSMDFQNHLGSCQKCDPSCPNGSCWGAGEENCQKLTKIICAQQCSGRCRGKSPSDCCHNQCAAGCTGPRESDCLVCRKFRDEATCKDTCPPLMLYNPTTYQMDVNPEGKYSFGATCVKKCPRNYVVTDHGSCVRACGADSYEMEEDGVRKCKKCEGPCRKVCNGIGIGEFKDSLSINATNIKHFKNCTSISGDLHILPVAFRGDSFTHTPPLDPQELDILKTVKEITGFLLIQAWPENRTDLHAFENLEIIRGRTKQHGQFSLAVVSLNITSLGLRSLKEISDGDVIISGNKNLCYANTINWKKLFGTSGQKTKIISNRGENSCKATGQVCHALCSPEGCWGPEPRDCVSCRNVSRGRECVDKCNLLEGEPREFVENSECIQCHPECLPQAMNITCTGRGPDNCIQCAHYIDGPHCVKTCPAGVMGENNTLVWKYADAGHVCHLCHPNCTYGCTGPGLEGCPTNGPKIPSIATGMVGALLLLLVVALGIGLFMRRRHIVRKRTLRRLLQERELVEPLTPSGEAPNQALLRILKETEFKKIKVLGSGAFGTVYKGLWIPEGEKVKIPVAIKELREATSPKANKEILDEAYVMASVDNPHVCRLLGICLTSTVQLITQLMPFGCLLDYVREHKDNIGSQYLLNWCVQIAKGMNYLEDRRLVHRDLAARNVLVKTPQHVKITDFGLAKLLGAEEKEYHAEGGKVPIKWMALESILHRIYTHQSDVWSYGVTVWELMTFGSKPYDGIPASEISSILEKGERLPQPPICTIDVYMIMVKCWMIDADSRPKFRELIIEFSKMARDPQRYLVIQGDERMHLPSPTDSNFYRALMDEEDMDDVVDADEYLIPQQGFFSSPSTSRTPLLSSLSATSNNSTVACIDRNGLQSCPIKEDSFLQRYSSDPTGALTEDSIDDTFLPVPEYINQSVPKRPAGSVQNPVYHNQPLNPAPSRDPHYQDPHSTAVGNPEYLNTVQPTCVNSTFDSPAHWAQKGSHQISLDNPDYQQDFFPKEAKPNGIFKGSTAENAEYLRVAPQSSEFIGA

Consider `COc1ncc(-c2ccc3ncnc(Nc4cnn(CCC(=O)O)c4)c3c2)cc1NS(=O)(=O)c1ccc(F)cc1F`, for which the values for the IC50 with MCF7, with HCT-116 and in the assay on A549 were 0.56 µM, 1.29 µM and 3.84 µM, respectively.

Consider `COc1ncc(-c2ccc3ncnc(Nc4ccc(OCCO)c(Cl)c4)c3c2)cc1NS(=O)(=O)c1ccc(F)cc1F`, for which the IC50 in the assay on MCF7 came out at 3.74 µM; in the assay with HCT-116, 7.32 µM; in the assay with A549, 5.98 µM.

In the case of `COc1ncc(-c2ccc3ncnc(Nc4ccc(OCCO)nc4)c3c2)cc1NS(C)(=O)=O`, the IC50 in the assay on MCF7 was 3.08 µM; in the assay on HCT-116, 5.36 µM; in the assay on A549, 5.08 µM.

As to `COc1ncc(-c2ccc3ncnc(Nc4ccc(OCCCO)nc4)c3c2)cc1NS(=O)(=O)c1ccc(F)cc1F`, the IC50 with MCF7 was 6.12 µM; in the assay with HCT-116, 3.68 µM; in the assay on A549 it was 9.36 µM.

As to `COc1ncc(-c2ccc3ncnc(Nc4ccc(OCCO)cc4)c3c2)cc1NS(=O)(=O)c1ccc(F)cc1F`, the figures for the IC50 with MCF7, in the assay with HCT-116 and in the assay on A549 were 1.65 µM, 1.06 µM and 2.69 µM, respectively.

On to `CCCCS(=O)(=O)Nc1cc(-c2ccc3ncnc(Nc4ccc(OCCO)nc4)c3c2)cnc1OC`, for which the half-inhibitory concentration (IC50) was above 20 µM with MCF7, above 20 µM in the assay on HCT-116 and 13.3 µM with A549.

In the case of `COc1ncc(-c2ccc3ncnc(Nc4cnn(CC(=O)O)c4)c3c2)cc1NS(=O)(=O)c1ccc(F)cc1F`, the concentration for half-maximal inhibition (IC50) with MCF7 was determined as 0.7 µM; with HCT-116, 1.54 µM; with A549, 5.2 µM.

`COc1ncc(-c2ccc3ncnc(Nc4cnn(CCO)c4)c3c2)cc1NS(C)(=O)=O`: the IC50 in assay [1] was found to be 2.52 µM; in the assay on MCF7, 0.77 µM; with HCT-116 it was 1.49 µM; with A549, 8.22 µM.

Turning to `COc1ncc(-c2ccc3nccc(-c4ccnnc4)c3c2)cc1NS(=O)(=O)c1ccc(F)cc1F` [OMIPALISIB], the IC50 worked out at 0.03 µM in the assay with MCF7, 0.14 µM in the assay on HCT-116 and 0.86 µM with A549.

On to `COC(=O)Cn1cc(Nc2ncnc3ccc(-c4cnc(OC)c(NS(=O)(=O)c5ccc(F)cc5F)c4)cc23)cn1`, for which the figures for the half-inhibitory concentration (IC50) in the assay with MCF7, in the assay on HCT-116 and in the assay on A549 were 0.67 µM, 1.26 µM and 4.28 µM, respectively.

As to `COc1cc(Nc2ncnc3ccc(-c4cnc(OC)c(NS(=O)(=O)c5ccc(F)cc5F)c4)cc23)ccc1OCCO`, the IC50 with MCF7 came to 2.26 µM; in the assay on HCT-116, 5.72 µM; with A549 it was 3.76 µM.

Turning to `COc1ncc(-c2ccc3ncnc(Nc4ccc(OCCO)c(F)c4)c3c2)cc1NS(=O)(=O)c1ccc(F)cc1F`, the IC50 is 4.82 µM in the assay with MCF7, 9.16 µM with HCT-116 and 6.64 µM with A549.

Turning to `COC(=O)CCn1cc(Nc2ncnc3ccc(-c4cnc(OC)c(NS(=O)(=O)c5ccc(F)cc5F)c4)cc23)cn1`, the IC50 worked out at 0.49 µM in the assay with MCF7, 0.97 µM with HCT-116 and 2.99 µM with A549.

Regarding `COc1ncc(-c2ccc3ncnc(Nc4cnn(CCCO)c4)c3c2)cc1NS(=O)(=O)c1ccc(F)cc1F`, the half-inhibitory concentration (IC50) with MCF7 is 1.31 µM; with HCT-116 it was 0.48 µM; in the assay on A549, 4.83 µM.

Take `COc1ncc(-c2ccc3ncnc(Nc4ccc(OCCO)cc4)c3c2)cc1NS(C)(=O)=O`: the IC50 in the assay with MCF7 stood at 3.27 µM; with HCT-116, 4.86 µM; in the assay on A549, 5.2 µM.

As to `COc1ncc(-c2ccc3ncnc(Nc4ccc(OCCO)nc4)c3c2)cc1NS(=O)(=O)c1ccc(F)cc1F`, the IC50 in the assay on MCF7 stood at 4.3 µM; with HCT-116, 2.34 µM; in the assay with A549, 4.12 µM.

On to `COc1ncc(-c2ccc3ncnc(Nc4cnn(CCCO)c4)c3c2)cc1NS(C)(=O)=O`, for which the results for the IC50 with MCF7, with HCT-116 and with A549 were 0.73 µM, 1.42 µM and 3.6 µM, respectively.
